# Results published in ChEMBL document CHEMBL1154837, “Identification of antibacterial and antifungal pharmacophore sites for potent bacteria and fungi inhibition: indolenyl sulfonamide derivatives” (Eur J Med Chem, 2010).
# How the values were obtained:
# Staphylococcus aureus = test: Antimicrobial activity against Staphylococcus aureus at 1 mg/ml by agar-well diffusion method; type: functional; details: read-out: IZ
# Procedure, shortened: (§1)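 Agar-well diffusion on nutrient agar. The surface was swabbed with 2–8 h old inocula of about 10^4–10^6 CFU/mL. Wells were 6 mm across and at least 24 mm apart. Each well received sample at 1 mg/mL in DMSO. DMSO served as negative control and imipenem as positive control. Plates were incubated at 37 °C for 24 h, and the diameter of the complete-inhibition zone was measured in mm.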
# Escherichia coli [1] = test: Antimicrobial activity against Escherichia coli at 1 mg/ml by agar-well diffusion method; type: functional; details: read-out: IZ; procedure, shortened: as §1
# Salmonella enterica [2] = test: Antimicrobial activity against Salmonella typhi at 1 mg/ml by agar-well diffusion method; type: functional, Salmonella enterica subsp. enterica serovar Typhi; details: read-out: IZ
# Procedure, shortened: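 Agar-well diffusion on nutrient agar. Plates were swabbed with 2–8 h old inoculum at about 10^4–10^6 CFU/mL, and 6 mm wells were cut at least 24 mm apart. Test sample 1 mg/mL in DMSO. DMSO served as negative control and imipenem as positive control. Plates were incubated at 37 °C for 24 h, and the diameter of complete-inhibition zones was measured (mm).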
# Pseudomonas aeruginosa = test: Antimicrobial activity against Pseudomonas aeruginosa at 1 mg/ml by agar-well diffusion method; type: functional; details: read-out: IZ; procedure, shortened: as §1
# Bacillus subtilis [3] = test: Antimicrobial activity against Bacillus subtilis at 1 mg/ml by agar-well diffusion method; type: functional; details: read-out: IZ; procedure, shortened: as §1
# Shigella flexneri [4] = test: Antimicrobial activity against Shigella flexneri at 1 mg/ml by agar-well diffusion method; type: functional; details: read-out: IZ; procedure, shortened: as §1
# Nakaseomyces glabratus [5] = test: Antimicrobial activity against Candida glabrata at 200 ug/ml after 7 days; type: functional; details: 168 h
# Procedure, shortened: (§2)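 Sabouraud dextrose agar was seeded with fungal spore suspension at 10^5 cfu/mL and poured into Petri plates. Discs soaked with compound at 200 µg/mL in DMSO were placed on the agar surface. Plates were incubated at 32 °C for seven days. Results were recorded as % inhibition, with miconazole and amphotericin B as reference drugs.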
# Candida albicans [6] = test: Antimicrobial activity against Candida albicans at 200 ug/ml after 7 days; type: functional; details: 168 h; procedure, shortened: as §2
# Fusarium solani [7] = test: Antimicrobial activity against Fusarium solani at 200 ug/ml after 7 days; type: functional; details: 168 h; procedure, shortened: as §2
# Aspergillus flavus = test: Antimicrobial activity against Aspergillus flavus at 200 ug/ml after 7 days; type: functional; details: 168 h; procedure, shortened: as §2
# Shigella flexneri [8] = test: Antimicrobial activity against Shigella flexneri after 24 hrs by disk diffusion assay; type: functional
# Procedure, shortened: (§3)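 MIC by disc diffusion, using discs prepared with 10, 25, 50 and 100 µg/mL of compound.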
# Salmonella enterica [9] = test: Antimicrobial activity against Salmonella typhi after 24 hrs by disk diffusion assay; type: functional, Salmonella enterica subsp. enterica serovar Typhi
# Escherichia coli [10] = test: Antimicrobial activity against Escherichia coli after 24 hrs by disk diffusion assay; type: functional; procedure, shortened: as §3
# Candida albicans [11] = test: Antimicrobial activity against Candida albicans after 7 days; type: functional
# Microsporum canis = test: Antimicrobial activity against Microsporum canis after 7 days; type: functional
# Trichophyton longifusum = test: Antimicrobial activity against Trichophyton longifusum after 7 days; type: functional
# Fusarium solani [12] = test: Antimicrobial activity against Fusarium solani after 7 days; type: functional
# Nakaseomyces glabratus [13] = test: Antimicrobial activity against Candida glabrata after 7 days; type: functional
# Bacillus subtilis [14] = test: Antimicrobial activity against Bacillus subtilis after 24 hrs by disk diffusion assay; type: functional; procedure, shortened: as §3
SMILES,zone of inhibition at 1000 µg/mL (Staphylococcus aureus),zone of inhibition at 1000 µg/mL (Escherichia coli [1]),zone of inhibition at 1000 µg/mL (Salmonella enterica [2]),zone of inhibition at 1000 µg/mL (Pseudomonas aeruginosa),zone of inhibition at 1000 µg/mL (Bacillus subtilis [3]),zone of inhibition at 1000 µg/mL (Shigella flexneri [4]),growth inhibition at 200 µg/mL (Nakaseomyces glabratus [5]),growth inhibition at 200 µg/mL (Candida albicans [6]),growth inhibition at 200 µg/mL (Fusarium solani [7]),growth inhibition at 200 µg/mL (Aspergillus flavus),MIC (Shigella flexneri [8]),MIC (Salmonella enterica [9]),MIC (Escherichia coli [10]),MIC (Candida albicans [11]),MIC (Microsporum canis),MIC (Trichophyton longifusum),MIC (Fusarium solani [12]),MIC (Nakaseomyces glabratus [13]),MIC (Bacillus subtilis [14])
C[C@@H](O)[C@H]1C(=O)N2C(C(=O)O)=C(SCCNC=N)C[C@H]12 [IMIPENEM ANHYDROUS],30 mm,30 mm,27 mm,26 mm,28 mm,27 mm,,,,,,,,,,,,,
O=S(=O)(Nc1ncccn1)c1ccc(/N=C/c2c[nH]c3ccccc23)cc1,19 mm,19 mm,17 mm,20 mm,19 mm,18 mm,20%,35%,70%,25%,,,,,,,,,
O=S(=O)(Nc1nccs1)c1ccc(/N=C/c2c[nH]c3ccccc23)cc1,23 mm,24 mm,23 mm,20 mm,24 mm,23 mm,60%,40%,80%,30%,131 µM,262 µM,262 µM,,,,,,
NS(=O)(=O)c1ccc(/N=C/c2c[nH]c3ccccc23)cc1,18 mm,21 mm,20 mm,19 mm,20 mm,18 mm,25%,40%,43%,55%,,,,,,,,,
Cc1noc(NS(=O)(=O)c2ccc(/N=C/c3c[nH]c4ccccc34)cc2)c1C,20 mm,23 mm,20 mm,19 mm,17 mm,19 mm,55%,45%,65%,55%,,,,,,,,,
Clc1ccc(COC(Cn2ccnc2)c2ccc(Cl)cc2Cl)c(Cl)c1 (stereo not given) [MICONAZOLE],,,,,,,,,,,,,,266 µM,236 µM,168 µM,176 µM,266 µM,
N=C(N)NS(=O)(=O)c1ccc(/N=C/c2c[nH]c3ccccc23)cc1,22 mm,23 mm,23 mm,18 mm,23 mm,22 mm,55%,35%,35%,30%,146 µM,293 µM,,,,,,,146 µM
Cc1cc(NS(=O)(=O)c2ccc(/N=C/c3c[nH]c4ccccc34)cc2)no1,19 mm,22 mm,19 mm,17 mm,23 mm,20 mm,40%,25%,45%,45%,,,,,,,,,263 µM
Cc1cc(C)nc(NS(=O)(=O)c2ccc(/N=C/c3c[nH]c4ccccc34)cc2)n1,23 mm,24 mm,22 mm,20 mm,18 mm,19 mm,28%,60%,75%,55%,,247 µM,123 µM,,,,,,
